Test results: article PMC6688507 (Journal of medicinal chemistry, 2018)
Entries after “also recorded” stand apart in the source; their conditions may differ.

Legend:
MIA PaCa-2 cells = test: MTT cytotoxicity assay, MIA PaCa-2; type: cell-based, human; conditions: for effect of NAC on proliferation inhibitory effect: NAC 5 mM, MTT assay, 72 h; for IC50: Homo sapiens, MIA PaCa-2, 72 h, read-out: IC50 (μM) MIA PaCa-2, MTT assay, 72 h treatment, mean ± SD from three independent experiments
MIA PaCa-2 xenograft [1] = test: MIA PaCa-2 xenograft tumor growth in NOD/SCID mice; type: in vivo
[2] = tolerability in MIA PaCa-2 engrafted NOD/SCID mice; type: in vivo
[3] = test system: ROS accumulation in MIA PaCa-2 cells; test: ROS detection assay; type: cell-based, human; conditions: for ROS accumulation / ROS induction after NAC pretreatment: MIA PaCa-2; for ROS accumulation: compounds at 10, 3.3 or 1.1 μM; for ROS induction after NAC pretreatment: NAC 5 mM for 30 min; for ROS induction and cytotoxicity compared with QD325: triphenylphosphonium derivatives
Procedure, shortened: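 MIA PaCa-2 cells were trypsinised (0.05% trypsin-EDTA), loaded with 20 μM H2DCFDA for 30 min at 37 °C, washed, then seeded at 20,000 cells/well. After 30 min they were given test compound, with DMSO for basal signal and unstained cells plus 10 μM compound for autofluorescence. For NAC runs, cells were pretreated with 5 mM NAC for 30 min, with H2O2 as a control. Fluorescence was read at 493/523 nm over time, in duplicates; three independent experiments.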

[4] = test system: nascent RNA synthesis in MIA PaCa-2 cells; test: Bru-seq analysis for nascent RNA synthesis; type: cell-based, human; conditions: for apoptosis signaling by IPA analysis: 4 h, QD232 3 times IC50, QD325 5 times IC50; for nascent mitochondrial RNA synthesis: MIA PaCa-2, 4-hour treatment, QD232 at 6.9 μM, QD325 at 5.0 μM; for synthesis of NQO1 and HMOX1 RNAs / transcription of DDIT3 and HSPA5: MIA PaCa-2, 4 h; for synthesis of NQO1 and HMOX1 RNAs: QD232 at 1, 2 or 3 times IC50, QD325 at 1, 2 or 5 times IC50; for transcription of DDIT3 and HSPA5: dose-dependent
BxPC-3 cells = test: MTT cytotoxicity assay, BxPC-3; type: cell-based; conditions: Homo sapiens, BXPC-3, 72 h, read-out: IC50 (μM) BxPC-3, MTT assay, 72 h treatment; mean ± SD from three independent experiments
MIA PaCa-2 xenograft [5] = conditions: 20 mg/kg, 31-day study, similar MIA PaCa-2 xenograft model; cited from earlier work
pancreatic cancer = conditions: metastatic pancreatic cancer patients; cited from earlier work

## O=C1C(Nc2ccc(-c3ccccc3)cc2)=CC(=O)c2ncncc21 [QD325, 6-([1,1’-Biphenyl]-4-ylamino)quinazoline-5,8-dione]
MIA PaCa-2 cells
  effect of NAC on proliferation inhibitory effect: attenuated
MIA PaCa-2 xenograft [1]; QD325 5 mg/kg five times a week until day 44, immunohistochemistry
  Ki67 staining (proliferation marker) in tumor tissues: decreased
MIA PaCa-2 xenograft [1]; QD325 5 mg/kg five times a week, 48 days
  inhibition of tumor growth, experiment of Figure 6E: 83%
MIA PaCa-2 xenograft [1]; QD325 5 mg/kg five times a week, day 44
  inhibition of tumor growth, experiment of Figure 5A: 76%
MIA PaCa-2 xenograft [1]; QD325-treated vs vehicle-treated tumors
  NQO1, HO-1, CHOP and GRP78 protein levels in tumor lysates: significantly upregulated
[2]; 5 mg/kg five times a week until day 44
  histopathology of H&E stained organ sections: did not reveal any major histopathological changes
[2]; dose increased from 5 to 20 mg/kg, day 44 to day 67, two mice per group
  systemic toxicity at higher doses: without any overt systemic toxicity
[2]; study 1, 5 mg/kg five times a week until day 44
  symptoms of gross toxicity (weakness, weight loss, lethargy): No symptoms of gross toxicity
[3]
  ROS accumulation: time-and dose-dependent accumulation of ROS; also recorded: stronger and more rapid ROS accumulation
  ROS induction after NAC pretreatment: inhibited
[4]
  apoptosis signaling by IPA analysis: significant activation of apoptosis signaling
  nascent mitochondrial RNA synthesis: inhibited
  synthesis of NQO1 and HMOX1 RNAs: upregulated in a dose-dependent manner
  transcription of DDIT3 and HSPA5: significantly increased

## COc1cc(NC2=CC(=O)c3ncncc3C2=O)cc(OC)c1OC [QD326, 6-((3,4,5-Trimethoxyphenyl)amino)quinazoline-5,8-dione]
MIA PaCa-2 cells
  effect of NAC on proliferation inhibitory effect: attenuated
[3]
  ROS accumulation: time-and dose-dependent accumulation of ROS; also recorded: stronger and more rapid ROS accumulation
  ROS induction after NAC pretreatment: inhibited

## Nc1ccc(C(=O)NCCC[P+](c2ccccc2)(c2ccccc2)c2ccccc2)cc1 [QD339, (3-(4-Aminobenzamido)propyl)triphenylphosphonium bromide]
MIA PaCa-2 cells
  IC50: > 30 µM
BxPC-3 cells
  IC50: > 30 µM

## Nc1cccc(C(=O)NCCC[P+](c2ccccc2)(c2ccccc2)c2ccccc2)c1 [QD358, (3-(3-Aminobenzamido)propyl)triphenylphosphonium bromide]
MIA PaCa-2 cells
  IC50: > 30 µM
BxPC-3 cells
  IC50: > 30 µM

## CC(=O)c1cccc(NC2=CC(=O)c3ncncc3C2=O)c1 [QD232, reference compound]
MIA PaCa-2 cells
  effect of NAC on proliferation inhibitory effect: attenuated
[3]
  ROS accumulation: time-and dose-dependent accumulation of ROS
  ROS induction after NAC pretreatment: inhibited
[4]
  apoptosis signaling by IPA analysis: significant activation of apoptosis signaling
  nascent mitochondrial RNA synthesis: inhibited
  synthesis of NQO1 and HMOX1 RNAs: upregulated in a dose-dependent manner
  transcription of DDIT3 and HSPA5: significantly increased
MIA PaCa-2 xenograft [5]
  suppression of tumor growth: 65%

## O=C(NCCC[P+](c1ccccc1)(c1ccccc1)c1ccccc1)c1ccc(NC2=CC(=O)c3ncncc3C2=O)cc1.[Br-] [QD340, (3-(4-((5,8-Dioxo-5,8-dihydroquinazolin-6-yl)amino)benzamido)propyl) triphenylphosphonium bromide]
[3]
  ROS induction and cytotoxicity compared with QD325: did not show better ROS induction and cytotoxicity than QD325

## FOLFIRINOX
Pancreatic cancer
  median overall survival: 11.1 months

## Nc1ccn([C@@H]2O[C@H](CO)[C@@H](O)C2(F)F)c(=O)n1 [Gemcitabine]
Pancreatic cancer
  median overall survival: 6.8 months

## O=C(NCCC[P+](c1ccccc1)(c1ccccc1)c1ccccc1)c1cccc(NC2=CC(=O)c3ncncc3C2=O)c1.[Br-] [QD359, (3-(3-((5,8-Dioxo-5,8-dihydroquinazolin-6-yl)amino)benzamido)propyl) triphenylphosphonium bromide]
[3]
  ROS induction and cytotoxicity compared with QD325: did not show better ROS induction and cytotoxicity than QD325
